In one data set the test system is Vero. The data set is described as follows: Cytotoxicity against Vero cells. The class given is cell-based. The note with it: Chlorocebus sabaeus. Summed up:
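Confluent Vero monolayers in 96-well trays, DMEM with 10% calf serum, exposed in triplicate to 1–500 µM for 48 h at 37 °C. Cells then fixed with 3.7% formaldehyde, rinsed and examined visually. IC50 taken as the concentration causing about 50% loss of monolayer.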

For data set [1], the system named is Neutrophil. The experiment in a line: Apoptotic activity in human blood neutrophils after 24 hrs. In kind it is functional. Further details: concentration or dose not given beside the values. The procedure, abridged: (§1)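 Neutrophils (>98% pure) isolated from peripheral blood of healthy donors by dextran sedimentation and discontinuous plasma Percoll gradients. Cultured at 37 °C, 5% CO2 in RPMI 1640 with 10% autologous platelet-rich-plasma-derived serum. Compound given at 50 µM in DMSO; controls were untreated cells and 0.01% DMSO. Apoptosis scored by May-Grunwald Giemsa morphology, 500 cells/slide, at 0–72 h. Mean ± SD, n = 3-5.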

For data set [2], the system named is Neutrophil. The data set is described as follows: Apoptotic activity in human blood neutrophils after 48 hrs. In kind it is functional. Further details: concentration or dose not given beside the values. The procedure, abridged: as §1
For data set [3], the system named is Neutrophil. The experiment in a line: Apoptotic activity in human blood neutrophils after 72 hrs. The arrangement: concentration or dose not given beside the values. In kind it is functional. Summed up:
as §1

Data set [4] in a line: Partition coefficient, log P of the compound. As to conditions: octanol/water. In kind it is physicochemical.
Data set [5] in a line: Binding affinity to DNA by methyl green/DNA displacement assay. The note with it: Homo sapiens.

Molecules are shown by their SMILES.

As usually defined, the IC50 is the midpoint of a concentration-inhibition curve. What is called logP is a log measure of how a compound divides between an organic and an aqueous phase. For `CCCCCc1ccc(N2C(=O)c3nccnc3C2=O)cc1`, the IC50 in the data set on Vero worked out at 16 µM. In addition, the values for the Activity in the data set on Neutrophil [1], in the data set with Neutrophil [2] and with Neutrophil [3] were 31.1%, 49.2% and 60%, respectively. The logP in data set [4] was determined as 3.8. In data set [5], this molecule registered a C50 of 42 µg/mL.
The molecule `COc1ccc(CN2C(=O)c3nccnc3C2=O)cc1` had an IC50 in the data set on Vero of over 100 µM.
`O=C1[C@@H]2C3C=CC(CC3)[C@@H]2C(=O)N1CCc1ccccc1`: inhibition in the data set with Vero was half-maximal at 87 µM (IC50). In addition, the logP in data set [4] stood at 2.5.
Regarding `CCN1C(=O)c2cccnc2C1=O`, the IC50 in the data set on Vero is over 100 µM.
As to `Cc1cccc(C)c1N1C(=O)[C@@H]2C3C=CC(CC3)[C@@H]2C1=O`, in the data set with Vero, the 50% inhibitory concentration (IC50) turned out to be 13 µM. In addition, the Activity with Neutrophil [1] was 38.4%; with Neutrophil [2], 53.2%; in the data set on Neutrophil [3], 67.98%. The logP in data set [4] turned out to be 3.1. In data set [5], this molecule registered a C50 of 53 µg/mL.
On to `O=C1c2ccccc2C(=O)N1c1ccccc1` [N-PHENYL-PHTHALIMIDE], for which the IC50 with Vero turned out to be 82 µM.
With `CCCCCc1ccc(N2C(=O)[C@@H]3C4C=CC(CC4)[C@@H]3C2=O)cc1`, the IC50 in the data set on Vero came to 10 µM. The Activity in the data set with Neutrophil [1] was 39.11%; in the data set on Neutrophil [2], 58.06%; in the data set with Neutrophil [3], 70.01%. In data set [4], this molecule registered a log partition coefficient (logP) of 4.2. In data set [5], this molecule came in with a C50 of 31 µg/mL.
As to `O=C1c2cccnc2C(=O)N1c1ccc(C(F)(F)F)cc1`, half-maximal inhibition with Vero (IC50) required 87 µM.
As to `O=C1c2nccnc2C(=O)N1c1ccccc1`, in the data set with Vero, the IC50 came to 71 µM.
Turning to `O=C1[C@@H]2C3C=CC(CC3)[C@@H]2C(=O)N1Cc1ccccc1`, in the data set on Vero, the midpoint of inhibition, the IC50, lay at 74 µM. The logP in data set [4] was found to be 2.3.
In the case of `O=C1[C@@H]2C3C=CC(CC3)[C@@H]2C(=O)N1C12CC3CC(CC(C3)C1)C2`, in the data set on Vero, 14 µM corresponded to half-maximal inhibition (IC50). Further, the results for the Activity in the data set with Neutrophil [1], in the data set on Neutrophil [2] and with Neutrophil [3] were 35.5%, 53.2% and 68.11%, respectively. This molecule yielded a logP in data set [4] of 2.2. Moreover, the C50 in data set [5] stood at 69 µg/mL.
For the molecule `COc1ccc(CN2C(=O)c3nccnc3C2=O)cc1OC`, the IC50 with Vero was over 100 µM.
On the same count and under the same terms, next, `C[C@@H](c1ccccc1)N1C(=O)c2cccnc2C1=O`: 92 µM.
For `CC(C)c1cccc(C(C)C)c1N1C(=O)[C@@H]2C3C=CC(CC3)[C@@H]2C1=O`, the IC50 in the data set with Vero was 16 µM. Also, the Activity in the data set on Neutrophil [1] turned out to be 32.4%; in the data set on Neutrophil [2] it was 49.11%; in the data set with Neutrophil [3], 59.2%. In data set [4], this molecule showed a logP of 4.6.
The molecule `O=C1c2nccnc2C(=O)N1c1ccc(C(F)(F)F)cc1` came in with an IC50 with Vero of 80 µM.
In turn, `O=c1[nH]cc(F)c(=O)[nH]1` [FLUOROURACIL] registered an IC50 in the data set with Vero of 0.2 µM.
In turn, `CCN1C(=O)[C@@H]2C3C=CC(CC3)[C@@H]2C1=O` displayed an IC50 with Vero of over 100 µM. The same molecule returned a logP in data set [4] of 0.8.
In the case of `O=C1c2cccnc2C(=O)N1CCc1ccccc1`, the IC50 with Vero was over 100 µM.
As for `O=C1c2cccnc2C(=O)N1Cc1ccccc1`, the IC50 in the data set with Vero is over 100 µM.
As to `O=C1c2cccnc2C(=O)N1c1ccccc1`, the half-inhibitory concentration (IC50) with Vero came out at 72 µM.
On the same count and under the same terms, next, `COc1ccc(CN2C(=O)[C@@H]3C4C=CC(CC4)[C@@H]3C2=O)cc1OC`: 63 µM.
With `O=C1c2cccnc2C(=O)N1C12CC3CC(CC(C3)C1)C2`, half-maximal inhibition in the data set with Vero (IC50) required 18 µM. Besides, the Activity in the data set with Neutrophil [1] is given as 31.1%; in the data set with Neutrophil [2], 46%; in the data set with Neutrophil [3] it was 56.1%. In data set [4], this molecule gave a logP of 2.3.
The corresponding values for `CC(C)(C)N1C(=O)c2cccnc2C1=O` are 33 µM, 11%, 25.07%, 30.23% and 1.4.
Consider `CCN1C(=O)c2nccnc2C1=O`, for which the IC50 in the data set on Vero was over 100 µM.
The same measure, in the same setting: next, `COc1ccc(CN2C(=O)[C@@H]3C4C=CC(CC4)[C@@H]3C2=O)cc1`: 67 µM.
Molecule `CCCCCc1ccc(N2C(=O)c3cccnc3C2=O)cc1` returned an IC50 in the data set on Vero of 18 µM. The Activity with Neutrophil [1] was 32.11%; with Neutrophil [2], 47.05%; with Neutrophil [3], 57.87%. Moreover, in data set [4], the logP worked out at 4.3. Further, the C50 in data set [5] was 49 µg/mL.
Take `CC(C)c1cccc(C(C)C)c1N1C(=O)c2cccnc2C1=O`: in the data set with Vero, inhibition was half-maximal at 21 µM (IC50). Also, the Activity is listed as 19.1% in the data set with Neutrophil [1], 32.77% in the data set with Neutrophil [2] and 41.62% in the data set on Neutrophil [3]. Moreover, the logP in data set [4] amounted to 4.6.
The matching figures for `CC(C)(C)N1C(=O)[C@@H]2C3C=CC(CC3)[C@@H]2C1=O`: 27 µM, 12.82%, 29.76%, 35.64% and 1.3.
In the data set on Vero, `COc1ccc(CN2C(=O)c3cccnc3C2=O)cc1` came in with an IC50 of over 100 µM.
On the same count and under the same terms, the same measure for `C[C@@H](c1ccccc1)N1C(=O)c2nccnc2C1=O`: 85 µM; for `C[C@@H](c1ccccc1)N1C(=O)c2ccccc2C1=O`: over 100 µM; for `O=C1c2nccnc2C(=O)N1c1ccc(Cl)cc1`: 86 µM.
Same read-out and setting: the same measure for `O=C1c2ccccc2C(=O)N1CCc1ccccc1`: 100 µM.
As to `O=C1[C@@H]2C3C=CC(CC3)[C@@H]2C(=O)N1c1ccccc1`, in the data set with Vero, the IC50 was 67 µM.
In the data set with Vero, `C[C@@H](c1ccccc1)N1C(=O)[C@@H]2C3C=CC(CC3)[C@@H]2C1=O` registered an IC50 of 49 µM.
In the data set with Vero, `CC(C)(C)N1C(=O)c2nccnc2C1=O` displayed an IC50 of 32 µM. Also, the Activity in the data set on Neutrophil [1] is 12%; in the data set on Neutrophil [2], 27.6%; with Neutrophil [3], 33.91%. In addition, in data set [4], the logP was 0.9.
The corresponding values for `CC(C)c1cccc(C(C)C)c1N1C(=O)c2ccccc2C1=O` are 23 µM, 15.56%, 30.2%, 39.1% and 5.1.
The corresponding values for `CC(C)c1cccc(C(C)C)c1N1C(=O)c2nccnc2C1=O` are 20 µM, 24.07%, 38.1%, 46.11% and 4.2.
Take `O=C1c2ccccc2C(=O)N1C12CC3CC(CC(C3)C1)C2`: the IC50 in the data set on Vero was 20 µM. The Activity with Neutrophil [1] was 21.11%; in the data set on Neutrophil [2], 34.66%; with Neutrophil [3] it was 42.01%. In data set [4], the logP came to 2.7.
`O=C1c2ccccc2C(=O)N1Cc1ccccc1` displayed an IC50 with Vero of 100 µM.
The molecule `O=C1[C@@H]2C3C=CC(CC3)[C@@H]2C(=O)N1c1ccc(C(F)(F)F)cc1` returned an IC50 in the data set with Vero of 75 µM.
Take `O=c1c(O)c(-c2ccc(O)c(O)c2)oc2cc(O)cc(O)c12` [QUERCETIN]: the results for the Activity with Neutrophil [1], in the data set with Neutrophil [2] and with Neutrophil [3] were 39.9%, 49.9% and 71.3%, respectively.
`C[C@H](c1ccccc1)N1C(=O)[C@@H]2C3C=CC(CC3)[C@@H]2C1=O` came in with a half-maximal inhibitory concentration (IC50) with Vero of 43 µM.
Regarding `O=C1c2cccnc2C(=O)N1Cc1ccc(Cl)cc1`, in the data set with Vero, the concentration for half-maximal inhibition (IC50) turned out to be 95 µM.
Turning to `Cc1cccc(C)c1N1C(=O)c2nccnc2C1=O`, in the data set with Vero, the IC50 was 18 µM. Moreover, the Activity in the data set with Neutrophil [1] is listed as 28%; with Neutrophil [2], 42.03%; in the data set with Neutrophil [3] it was 50.1%. This molecule also displayed a logP in data set [4] of 2.7. The C50 in data set [5] stood at 59 µg/mL.
As to `O=C1c2nccnc2C(=O)N1Cc1ccccc1`, in the data set on Vero, the IC50 was over 100 µM.
Still for that read-out and setting: next, `O=C1c2nccnc2C(=O)N1CCc1ccccc1`: over 100 µM.
Molecule `O=C1c2nccnc2C(=O)N1C12CC3CC(CC(C3)C1)C2` showed a half-maximal inhibitory concentration (IC50) in the data set with Vero of 18 µM. Moreover, the Activity with Neutrophil [1] is 30.01%; in the data set with Neutrophil [2], 45.1%; with Neutrophil [3] it was 54.05%. This molecule also registered a logP in data set [4] of 1.8.
In the data set on Vero, `COc1ccc(CN2C(=O)c3cccnc3C2=O)cc1OC` came in with an IC50 of over 100 µM.
In the data set with Vero, `O=C1[C@@H]2C3C=CC(CC3)[C@@H]2C(=O)N1c1ccc(Cl)cc1` displayed an IC50 of 77 µM.
For the molecule `O=C1c2nccnc2C(=O)N1Cc1ccc(Cl)cc1`, the IC50 in the data set on Vero came to 88 µM.
`O=C1[C@@H]2C3C=CC(CC3)[C@@H]2C(=O)N1Cc1ccc(Cl)cc1` returned an IC50 in the data set with Vero of 51 µM.
Turning to `C[C@H](c1ccccc1)N1C(=O)c2cccnc2C1=O`, in the data set with Vero, the IC50 amounted to 81 µM.
`O=C1c2cccnc2C(=O)N1c1ccc(Cl)cc1` came in with an IC50 with Vero of 92 µM.
The molecule `C[C@H](c1ccccc1)N1C(=O)c2nccnc2C1=O` came in with an IC50 with Vero of 79 µM.
Turning to `Cc1cccc(C)c1N1C(=O)c2cccnc2C1=O`, the IC50 in the data set with Vero came out at 20 µM. In addition, the Activity is recorded as 22.21% in the data set with Neutrophil [1], 35% in the data set on Neutrophil [2] and 44.16% with Neutrophil [3]. Besides, the logP in data set [4] was 3.2. The molecule further registered a C50 in data set [5] of 64 µg/mL.

These data come from ChEMBL document CHEMBL1146369, “Novel and versatile methodology for synthesis of cyclic imides and evaluation of their cytotoxic, DNA binding, apoptotic inducing activities and molecular modeling study” (Eur J Med Chem, 2007).
